Activity calls are given as the source filed them. No cut-off for these calls is given here.
Experiments:
[1] = 1-octanol-phosphate buffer partition coefficient, log D of the compound at 100 uM at pH 7.4 after 24 hrs by shake-flask method; format: physicochemical
In short: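 Test compound at 100 μM final (from 10 mM DMSO stock) in 0.01 M phosphate buffer pH 7.4 and 1-octanol, shaken 700 rpm for 24 h, phases left 1 h to separate. Each phase analysed by HPLC in duplicate at 254 nm. LogD is the octanol/buffer peak-area ratio, corrected with two calibration points per compound per solvent. Three independent experiments.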

[2] = molecular target: T1, Free fatty acid receptor 1 (Homo sapiens, UniProt O14842); experiment: Agonist activity at human FFA1 receptor expressed in CHO cells assessed as increase in intracellular calcium flux at 100 nM by FLIPR assay relative to control; format: functional, cell-based
T1 sequence (O14842 whole entry): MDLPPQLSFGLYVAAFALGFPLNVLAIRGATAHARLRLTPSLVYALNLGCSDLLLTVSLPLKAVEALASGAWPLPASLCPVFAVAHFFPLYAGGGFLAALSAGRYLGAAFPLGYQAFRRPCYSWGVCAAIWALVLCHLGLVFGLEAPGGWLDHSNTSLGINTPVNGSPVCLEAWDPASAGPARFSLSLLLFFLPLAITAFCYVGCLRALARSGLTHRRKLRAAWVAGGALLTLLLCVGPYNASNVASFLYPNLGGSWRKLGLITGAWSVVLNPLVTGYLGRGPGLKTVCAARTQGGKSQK
In short: (§1)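 CHO cells stably expressing human FFA1 (NM_005303), seeded at 15 K cells/well and grown 16 h at 37 °C, 5% CO2. Calcium flux read by FLIPR Tetra. Response = (A−B)/(C−B)×100, with B vehicle and C 10 μM γ-linolenic acid. Mean of three independent experiments.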

[3] = molecular target: T1, Free fatty acid receptor 1; experiment: Agonist activity at human FFA1 receptor expressed in CHO cells assessed as increase in intracellular calcium flux by FLIPR assay; format: functional, cell-based; in short: as §1
Mus musculus [4] = experiment: Toxicity in overnight fasted ICR mouse assessed as hypoglycemia at 15 mg/kg, po measured at 30 to 180 mins; format: organism-based; details: in vivo
In short: (§2)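 Male ICR mice, 10 weeks old, fasted overnight, in 3 groups (n = 6). Single oral dose in 0.5% CMC. Tail-vein blood glucose measured by strips at 0, 30, 60, 90, 120 and 180 min. Mean ± SEM, Student's t test.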

Mus musculus [5] = experiment: Antidiabetic activity in overnight fasted STZ-induced type 2 diabetic C57BL/6 mouse model assessed as decrease in blood glucose level at 20 mg/kg, po administered glucose 30 mins post compound treatment measured at 15 to 120 mins by OGTT; format: functional, organism-based
In short: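 Male C57BL/6 mice on 45% fat diet for 4 weeks, then STZ 80 mg/kg ip, then high-fat diet 4 more weeks. Mice with fasting glucose ≥11.1 mmol/L were used, fasted 12 h (n = 6). Oral dose in 0.5% CMC, with 20% glucose (2 g/kg) orally 30 min later. Strip glucose read at −30, 0, 15, 30, 45, 60 and 120 min.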

Mus musculus [6] = experiment: Antidiabetic activity in po dosed overnight fasted ICR mouse assessed as decrease in blood glucose level administered glucose 30 mins post compound treatment measured at 15 to 120 mins by OGTT; format: functional, organism-based
In short: (§3)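 Male ICR mice, 10 weeks old, fasted 12 h and randomized (n = 6). Compound given orally at 10, 20 or 40 mg/kg in 0.5% CMC, with 30% glucose (3 g/kg) orally 30 min later. Tail blood glucose measured by test strips at −30, 0, 15, 30, 45, 60 and 120 min. Student's t test vs vehicle.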

Mus musculus [7] = experiment: Toxicity in overnight fasted ICR mouse assessed as hypoglycemia at 40 mg/kg, po measured at 30 to 180 mins; format: organism-based; details: in vivo; in short: as §2
Mus musculus [8] = experiment: Antidiabetic activity in overnight fasted ICR mouse assessed as decrease in blood glucose level at 20 mg/kg, po administered glucose 30 mins post compound treatment measured at 15 to 120 mins by OGTT; format: functional, organism-based; in short: as §3

With `Cc1cc(OCCCS(C)(=O)=O)cc(C)c1-c1cccc(COc2ccc(OCC(=O)O)c(F)c2)c1` the logD at 24 h, 100 µM [1] was 1.81.
`COc1cc(C)c(-c2cccc(COc3ccc(OCC(=O)O)c(F)c3)c2)c(C)c1` gave an Activity [2] of 58.4%, a logD at 24 h, 100 µM [1] of 3.2 and an EC50 [3] of 49.7 nM.
In the case of `CCCOc1cc(C)c(-c2cccc(COc3ccc(OCC(=O)O)c(F)c3)c2)c(C)c1`, the Activity [2] is reported as 47.9%, the logD at 24 h, 100 µM [1] is reported as 3.64 and the EC50 [3] is reported as 106 nM.
`COCCCOc1cc(C)c(-c2cccc(COc3ccc(OCC(=O)O)c(F)c3)c2)c(C)c1` gave an Activity [2] of 38%.
In the case of `CC(=O)N(CC(=O)O)c1ccc(OCc2cccc(-c3c(C)cc(OCCCS(C)(=O)=O)cc3C)c2)cc1`, the Activity [2] is reported as 36.3%.
In the case of `Cc1cc(OCc2ccccc2)cc(C)c1-c1cccc(COc2ccc(OCC(=O)O)c(F)c2)c1`, the Activity [2] is reported as 26.4%.
For `COc1ccc(Cl)cc1C(=O)NCCc1ccc(S(=O)(=O)NC(=O)NC2CCCCC2)cc1` [GLYBURIDE], the Activity (Mus musculus [4]) was “Toxic”.
Compound `Cc1cc(OCC(=O)N(C)C)cc(C)c1-c1cccc(COc2ccc(OCC(=O)O)c(F)c2)c1` has an Activity [2] of 13.5%.
`Cc1cc(OCCCS(C)(=O)=O)cc(C)c1-c1cccc(COc2ccc(N(CC(=O)O)C(=O)c3ccoc3)cc2)c1` showed an Activity [2] of 28.9%.
`Cc1cc(OCC(=O)N2CCOCC2)cc(C)c1-c1cccc(COc2ccc(OCC(=O)O)c(F)c2)c1` gave an Activity [2] of 18.4%.
Work on `Cc1cc(OCc2cccc(-c3c(C)cc(OCCCS(C)(=O)=O)cc3C)c2)ccc1N(CC(=O)O)C(=O)c1ccccc1` yielded an Activity [2] of 2.57%.
In the case of `CCOc1cc(C)c(-c2cccc(COc3ccc(OCC(=O)O)c(F)c3)c2)c(C)c1`, the Activity [2] is reported as 53.1%, the logD at 24 h, 100 µM [1] is reported as 3.48 and the EC50 [3] is reported as 65.9 nM.
For `Cc1cc(OCCCS(C)(=O)=O)ccc1-c1cccc(COc2ccc(OCC(=O)O)c(F)c2)c1`, the Activity (Mus musculus [5]) was “Active”, the Activity (Mus musculus [6]) was “Dose-dependent effect” and the Activity [2] was 61.3%. The logD at 24 h, 100 µM [1] was 1.63, the EC50 [3] was 43.6 nM and the Activity (Mus musculus [7]) was “Non-toxic”.
`Cc1cc(OCCCS(C)(=O)=O)cc(C)c1-c1cccc(COc2ccc(N(CC(=O)O)C(=O)c3ccccc3)cc2)c1` gave an Activity [2] of 23.5%.
`CC(=O)N(CC(=O)O)c1ccc(OCc2cccc(-c3c(C)cc(OCCCS(C)(=O)=O)cc3C)c2)cc1C` gave an Activity [2] of 18.4%.
Compound `Cc1cc(OCC(C)C)cc(C)c1-c1cccc(COc2ccc(OCC(=O)O)c(F)c2)c1` has an Activity [2] of 35.2%.
In the case of `Cc1cc(O)cc(C)c1-c1cccc(COc2ccc(OCC(=O)O)c(F)c2)c1`, the Activity [2] is reported as 44.3%, the logD at 24 h, 100 µM [1] is reported as 2.37 and the EC50 [3] is reported as 110 nM.
`Cc1cc(OC(C)C)cc(C)c1-c1cccc(COc2ccc(OCC(=O)O)c(F)c2)c1` gave an Activity [2] of 36.9%.
`COCCOc1cc(C)c(-c2cccc(COc3ccc(OCC(=O)O)c(F)c3)c2)c(C)c1` gave an Activity [2] of 48.7%, a logD at 24 h, 100 µM [1] of 3.15 and an EC50 [3] of 104 nM.
Compound `Cc1cc(OCCCO)cc(C)c1-c1cccc(COc2ccc(OCC(=O)O)c(F)c2)c1` has an Activity [2] of 44.4%, a logD at 24 h, 100 µM [1] of 2.73 and an EC50 [3] of 110 nM.
For `Cc1cc(OCCCS(C)(=O)=O)cc(C)c1-c1cccc(COc2ccc3c(c2)OC[C@H]3CC(=O)O)c1`, the Activity (Mus musculus [5]) was “Active”, the logD at 24 h, 100 µM [1] was 2.43 and the Activity (Mus musculus [8]) was “Active”.
With `CCCCOc1cc(C)c(-c2cccc(COc3ccc(OCC(=O)O)c(F)c3)c2)c(C)c1` the Activity [2] was 41.6%.
Work on `Cc1cc(OCCOCc2ccccc2)cc(C)c1-c1cccc(COc2ccc(OCC(=O)O)c(F)c2)c1` yielded an Activity [2] of 23.6%.

— ChEMBL document CHEMBL3627655, “Design, synthesis and biological activity of phenoxyacetic acid derivatives as novel free fatty acid receptor 1 agonists” (Bioorg Med Chem, 2015)
